Test results published in ChEMBL document CHEMBL1140952 (J Med Chem, 2009).
In brackets after ≈: the same amount, converted by molar mass. Values belong to the compound of their own block, whether it stands above or below them.

Legend:
[1] = Antiproliferative activity against Met-dependent human GTL16 cells after 72 hrs by MTS assay; type: functional, cell-based; conditions: GTL 16, 72 h
[2] = target: T1, Hepatocyte growth factor receptor (Homo sapiens, UniProt P08581); test: Inhibition of MET
[3] = target: Mitogen-activated protein kinase 14 (Homo sapiens, UniProt Q16539); test: Inhibition of p38alpha
[4] = Tmax in BALB/c mouse at 10 mg/kg, po; type: ADME, organism-based; parameters: dose 10 mg/kg, route oral; conditions: in vivo
Outline: (§1)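 In-life PK: single iv and oral doses given in 70% PEG400-30% water, orally as a solution formulation. Mouse values are averages of six animals and rat values of three. Dog values are averages of two or three animals per route. Plasma Cmax, Tmax, AUC0-24h, iv t1/2, Cl, Vss and oral bioavailability were derived.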

[5] = Inhibition of CDK2E
[6] = target: Vascular endothelial growth factor receptor 2 (Homo sapiens, UniProt P35968); test: Inhibition of VEGFR2
Sequence of Vascular endothelial growth factor receptor 2 (P35968 whole entry): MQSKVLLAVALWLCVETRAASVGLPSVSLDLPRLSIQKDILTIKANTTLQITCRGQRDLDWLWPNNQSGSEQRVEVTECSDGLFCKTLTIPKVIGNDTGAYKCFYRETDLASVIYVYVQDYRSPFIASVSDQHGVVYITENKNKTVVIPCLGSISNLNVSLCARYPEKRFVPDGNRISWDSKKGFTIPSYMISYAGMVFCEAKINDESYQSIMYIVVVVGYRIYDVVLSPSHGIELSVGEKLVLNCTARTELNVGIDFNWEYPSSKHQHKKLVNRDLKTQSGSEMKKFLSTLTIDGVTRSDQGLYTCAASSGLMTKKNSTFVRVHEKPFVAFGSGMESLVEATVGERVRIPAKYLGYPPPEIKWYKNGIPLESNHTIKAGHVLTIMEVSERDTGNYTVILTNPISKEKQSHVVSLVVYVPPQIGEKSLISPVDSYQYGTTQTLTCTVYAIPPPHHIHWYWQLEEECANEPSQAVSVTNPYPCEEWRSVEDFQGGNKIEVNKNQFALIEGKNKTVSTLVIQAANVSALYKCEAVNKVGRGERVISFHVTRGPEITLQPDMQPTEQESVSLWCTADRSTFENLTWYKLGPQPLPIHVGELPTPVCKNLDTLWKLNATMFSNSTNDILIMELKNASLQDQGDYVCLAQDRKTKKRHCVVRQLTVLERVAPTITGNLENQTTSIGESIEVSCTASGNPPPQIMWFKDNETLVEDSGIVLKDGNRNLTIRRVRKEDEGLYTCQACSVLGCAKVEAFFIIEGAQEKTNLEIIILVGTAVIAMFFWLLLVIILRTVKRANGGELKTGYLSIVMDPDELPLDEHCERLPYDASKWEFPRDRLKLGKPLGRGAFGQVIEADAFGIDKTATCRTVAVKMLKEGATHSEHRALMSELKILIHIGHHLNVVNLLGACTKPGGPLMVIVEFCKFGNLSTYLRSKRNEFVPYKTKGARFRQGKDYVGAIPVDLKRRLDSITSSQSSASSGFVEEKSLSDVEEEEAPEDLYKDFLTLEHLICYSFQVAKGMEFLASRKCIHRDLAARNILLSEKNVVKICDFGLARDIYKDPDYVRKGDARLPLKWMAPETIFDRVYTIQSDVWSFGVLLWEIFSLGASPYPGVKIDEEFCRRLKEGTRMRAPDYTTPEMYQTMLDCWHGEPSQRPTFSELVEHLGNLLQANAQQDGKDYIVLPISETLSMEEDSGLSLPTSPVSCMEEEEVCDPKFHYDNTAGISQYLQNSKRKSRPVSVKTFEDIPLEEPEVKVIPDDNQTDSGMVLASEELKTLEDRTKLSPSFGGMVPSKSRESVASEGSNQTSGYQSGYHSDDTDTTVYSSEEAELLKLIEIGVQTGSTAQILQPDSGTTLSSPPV

[7] = Inhibition of PKA
[8] = Oral bioavailability in Sprague-Dawley rat at 10 mg/kg; type: ADME, organism-based; conditions: in vivo; outline: as §1
[9] = AUC (0 to 24 hrs) in human GTL16 cells xenografted athymic mouse at 50 mg/kg, po; type: ADME, organism-based; parameters: time < 24 hr, dose 50 mg/kg, route oral; conditions: in vivo
Outline: (§2)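 GTL-16 human gastric carcinoma cells were implanted subcutaneously in athymic mice and tumors staged to about 125 mm³. The compound was then given orally once daily for 14 consecutive days. Drug exposure (Cmax, AUC0-24h) was measured at the dose levels. Toxicity was judged by weight loss or morbidity.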

[10] = Protein binding in Sprague-Dawley rat; type: ADME, organism-based; conditions: in vivo, read-out: PB
[11] = Antitumor activity in human GTL16 cells xenografted athymic mouse at 50 mg/kg, po administered once daily for 14 days; type: functional; conditions: GTL 16, 336 h, read-out: TGI
[12] = Antitumor activity in human GTL16 cells xenografted athymic mouse at 6.25 mg/kg, po administered once daily for 14 days; type: functional; conditions: GTL 16, 336 h, read-out: TGI
[13] = Volume of distribution at steady state in Beagle dog at 1 mg/kg, iv; type: ADME, organism-based, Canis lupus familiaris; parameters: dose 1 mg/kg, route intravenous; conditions: in vivo, read-out: Vdss; outline: as §1
NCI-N87 = test: Antiproliferative activity against Met-independent human NCI-N87 cells after 72 hrs by MTS assay; type: functional, cell-based; conditions: NCI-N87, 72 h
[14] = target: Tyrosine-protein kinase receptor TYRO3 (Homo sapiens, UniProt Q06418); test: Inhibition of Tyro3
[15] = target: BDNF/NT-3 growth factors receptor (Homo sapiens, UniProt Q16620); test: Inhibition of TrkB
Ephrin type-A receptor 3 = Ephrin type-A receptor 3 (Homo sapiens, UniProt P29320); test: Inhibition of Epha3 by Ambit binding assay
[16] = Half life in Sprague-Dawley rat at 5 mg/kg, iv; type: ADME, organism-based; parameters: dose 5 mg/kg, route intravenous; conditions: in vivo; outline: as §1
Mus musculus [17] = test: Cmax in BALB/c mouse at 10 mg/kg, po; type: ADME, organism-based; parameters: dose 10 mg/kg, route oral; conditions: in vivo; outline: as §1
[18] = target: MAP kinase-activated protein kinase 2 (Homo sapiens, UniProt P49137); test: Inhibition of MK2
Sequence of MAP kinase-activated protein kinase 2 (P49137 whole entry): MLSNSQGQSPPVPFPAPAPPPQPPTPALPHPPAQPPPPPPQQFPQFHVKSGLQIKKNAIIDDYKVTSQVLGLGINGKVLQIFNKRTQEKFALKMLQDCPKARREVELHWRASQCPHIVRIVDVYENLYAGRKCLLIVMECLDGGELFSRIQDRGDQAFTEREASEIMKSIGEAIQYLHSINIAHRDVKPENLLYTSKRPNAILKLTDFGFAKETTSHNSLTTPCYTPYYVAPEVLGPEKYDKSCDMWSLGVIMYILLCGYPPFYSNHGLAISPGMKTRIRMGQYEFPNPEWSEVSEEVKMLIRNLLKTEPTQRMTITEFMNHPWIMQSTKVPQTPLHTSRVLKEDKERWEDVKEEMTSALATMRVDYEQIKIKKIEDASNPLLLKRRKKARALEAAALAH

[19] = target: Tyrosine-protein kinase Blk (Homo sapiens, UniProt P51451); test: Inhibition of Blk by Ambit binding assay
Sequence of Tyrosine-protein kinase Blk (P51451 whole entry): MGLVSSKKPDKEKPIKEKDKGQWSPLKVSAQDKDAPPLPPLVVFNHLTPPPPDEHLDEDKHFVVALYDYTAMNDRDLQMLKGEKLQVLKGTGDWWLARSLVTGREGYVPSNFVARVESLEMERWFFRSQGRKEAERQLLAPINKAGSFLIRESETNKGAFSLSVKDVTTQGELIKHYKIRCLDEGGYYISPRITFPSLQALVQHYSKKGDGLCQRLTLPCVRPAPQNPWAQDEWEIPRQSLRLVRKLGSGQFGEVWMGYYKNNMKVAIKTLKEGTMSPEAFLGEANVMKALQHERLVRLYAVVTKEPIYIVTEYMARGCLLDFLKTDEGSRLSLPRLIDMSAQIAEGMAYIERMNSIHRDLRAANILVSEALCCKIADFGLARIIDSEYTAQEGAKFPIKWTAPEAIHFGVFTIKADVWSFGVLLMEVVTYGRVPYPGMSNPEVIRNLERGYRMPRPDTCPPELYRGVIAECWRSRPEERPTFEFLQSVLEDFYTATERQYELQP

[20] = target: Serine/threonine-protein kinase pim-1 (Homo sapiens, UniProt P11309); test: Inhibition of pim1
Mus musculus [21] = test: Toxicity in human GTL16 cells xenografted athymic mouse assessed as weight loss/morbidity at 6.25 mg/kg, po; type: organism-based; parameters: dose 6.25 mg/kg, route oral; conditions: in vivo; outline: as §2
[22] = Tmax in Sprague-Dawley rat at 10 mg/kg, po; type: ADME, organism-based; parameters: dose 10 mg/kg, route oral; conditions: in vivo; outline: as §1
[23] = target: Platelet-derived growth factor receptor beta (Homo sapiens, UniProt P09619); test: Inhibition of PDGFRbeta by cellular proliferation assay
Aurora kinase B = Aurora kinase B (Homo sapiens, UniProt Q96GD4); test: Inhibition of Aurora B
[24] = Oral bioavailability in BALB/c mouse at 10 mg/kg; type: ADME, organism-based; conditions: in vivo; outline: as §1
Rattus norvegicus = test: Cmax in Sprague-Dawley rat at 10 mg/kg, po; type: ADME, organism-based; parameters: dose 10 mg/kg, route oral; conditions: in vivo; outline: as §1
[25] = Protein binding in Beagle dog; type: ADME, organism-based, Canis lupus familiaris; conditions: in vivo, read-out: PB
[26] = Volume of distribution at steady state in BALB/c mouse at 5 mg/kg, iv; type: ADME, organism-based; parameters: dose 5 mg/kg, route intravenous; conditions: in vivo, read-out: Vdss; outline: as §1
[27] = AUC (0 to 24 hrs) in human GTL16 cells xenografted athymic mouse at 6.25 mg/kg, po; type: ADME, organism-based; parameters: time < 24 hr, dose 6.25 mg/kg, route oral; conditions: in vivo; outline: as §2
[28] = target: T1, Hepatocyte growth factor receptor; test: Inhibition of Met phosphorylation in human GTL16 cells after 30 mins; type: cell-based
Outline: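 Human GTL-16 gastric carcinoma cells were incubated with compound for 30 min, then lysed. Phospho-Met protein levels in the lysates were assessed across a range of concentrations.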

[29] = Antitumor activity in human GTL16 cells xenografted athymic mouse at 25 mg/kg, po administered once daily for 14 days; type: functional; conditions: GTL 16, 336 h, read-out: TGI
[30] = target: Tyrosine-protein kinase Mer (Homo sapiens, UniProt Q12866); test: Inhibition of Mer
[31] = target: Inhibitor of NF-kappa-B kinase alpha/beta (Homo sapiens, UniProt O14920+O15111); test: Inhibition of IKK1/2
Mus musculus [32] = test: Toxicity in human GTL16 cells xenografted athymic mouse assessed as weight loss/morbidity at 25 mg/kg, po; type: organism-based; parameters: dose 25 mg/kg, route oral; conditions: in vivo; outline: as §2
[33] = Clearance in Beagle dog at 1 mg/kg, iv; type: ADME, organism-based, Canis lupus familiaris; parameters: dose 1 mg/kg, route intravenous; conditions: in vivo; outline: as §1
[34] = Half life in BALB/c mouse at 5 mg/kg, iv; type: ADME, organism-based; parameters: dose 5 mg/kg, route intravenous; conditions: in vivo; outline: as §1
[35] = target: Serine/threonine-protein kinase PLK1 (Homo sapiens, UniProt P53350); test: Inhibition of plk1/3
Mus musculus [36] = test: Toxicity in human GTL16 cells xenografted athymic mouse assessed as weight loss/morbidity at 50 mg/kg, po; type: organism-based; parameters: dose 50 mg/kg, route oral; conditions: in vivo; outline: as §2
[37] = target: Proto-oncogene tyrosine-protein kinase Src (Homo sapiens, UniProt P12931); test: Inhibition of Src by Ambit binding assay
[38] = Cmax in human GTL16 cells xenografted athymic mouse at 6.25 mg/kg, po; type: ADME, organism-based; parameters: dose 6.25 mg/kg, route oral; conditions: in vivo; outline: as §2
NCI-H1993 = test: Antiproliferative activity against Met-dependent human NCI-H1993 cells after 72 hrs by MTS assay; type: functional, cell-based; conditions: NCI-H1993, 72 h
[39] = target: High affinity nerve growth factor receptor (Homo sapiens, UniProt P04629); test: Inhibition of TrkA
[40] = Cmax in human GTL16 cells xenografted athymic mouse at 50 mg/kg, po; type: ADME, organism-based; parameters: dose 50 mg/kg, route oral; conditions: in vivo; outline: as §2
[41] = Protein binding in BALB/c mouse; type: ADME, organism-based; conditions: in vivo, read-out: PB
[42] = Volume of distribution at steady state in Sprague-Dawley rat at 5 mg/kg, iv; type: ADME, organism-based; parameters: dose 5 mg/kg, route intravenous; conditions: in vivo, read-out: Vdss; outline: as §1
[43] = target: Macrophage-stimulating protein receptor (Homo sapiens, UniProt Q04912); test: Inhibition of Ron
Sequence of Macrophage-stimulating protein receptor (Q04912 25-304 limits assumed): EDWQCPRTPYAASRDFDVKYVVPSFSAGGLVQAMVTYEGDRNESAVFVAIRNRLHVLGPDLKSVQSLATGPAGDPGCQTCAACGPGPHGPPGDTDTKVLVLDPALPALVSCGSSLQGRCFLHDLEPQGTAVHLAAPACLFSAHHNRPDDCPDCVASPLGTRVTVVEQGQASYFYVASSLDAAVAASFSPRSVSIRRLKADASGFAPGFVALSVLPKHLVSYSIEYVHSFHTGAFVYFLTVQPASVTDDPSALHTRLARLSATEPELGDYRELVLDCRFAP
Sequence of Macrophage-stimulating protein receptor (Q04912 310-1400 limits assumed): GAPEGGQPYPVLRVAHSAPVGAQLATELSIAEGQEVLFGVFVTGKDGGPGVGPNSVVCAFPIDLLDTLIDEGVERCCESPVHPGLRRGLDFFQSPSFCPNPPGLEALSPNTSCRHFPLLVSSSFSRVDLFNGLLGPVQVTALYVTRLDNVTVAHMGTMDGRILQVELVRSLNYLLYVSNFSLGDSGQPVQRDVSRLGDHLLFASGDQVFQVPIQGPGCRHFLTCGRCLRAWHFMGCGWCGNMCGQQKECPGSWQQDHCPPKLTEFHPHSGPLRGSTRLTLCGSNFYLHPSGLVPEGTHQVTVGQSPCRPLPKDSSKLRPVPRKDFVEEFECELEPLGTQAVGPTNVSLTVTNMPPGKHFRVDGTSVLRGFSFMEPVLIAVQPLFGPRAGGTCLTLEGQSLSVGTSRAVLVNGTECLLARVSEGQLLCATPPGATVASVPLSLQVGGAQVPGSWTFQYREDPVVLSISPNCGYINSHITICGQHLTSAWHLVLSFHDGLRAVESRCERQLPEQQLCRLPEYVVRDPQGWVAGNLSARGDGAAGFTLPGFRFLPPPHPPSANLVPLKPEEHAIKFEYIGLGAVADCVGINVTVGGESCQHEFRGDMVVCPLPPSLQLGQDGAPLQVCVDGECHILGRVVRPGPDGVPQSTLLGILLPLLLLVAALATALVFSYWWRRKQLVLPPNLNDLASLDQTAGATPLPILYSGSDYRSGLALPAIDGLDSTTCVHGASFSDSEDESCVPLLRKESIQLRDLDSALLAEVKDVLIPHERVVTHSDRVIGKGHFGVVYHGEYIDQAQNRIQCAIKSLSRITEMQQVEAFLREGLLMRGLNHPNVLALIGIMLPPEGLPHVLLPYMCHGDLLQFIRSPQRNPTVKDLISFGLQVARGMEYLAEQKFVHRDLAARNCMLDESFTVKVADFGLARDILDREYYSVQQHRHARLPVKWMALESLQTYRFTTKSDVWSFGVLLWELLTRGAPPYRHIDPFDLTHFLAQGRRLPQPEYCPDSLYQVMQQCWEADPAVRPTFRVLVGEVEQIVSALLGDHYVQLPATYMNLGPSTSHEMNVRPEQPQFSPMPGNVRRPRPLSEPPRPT

[44] = Tmax in Beagle dog at 5 mg/kg, po; type: ADME, organism-based, Canis lupus familiaris; parameters: dose 5 mg/kg, route oral; conditions: in vivo; outline: as §1
[45] = Clearance in BALB/c mouse at 5 mg/kg, iv; type: ADME, organism-based; parameters: dose 5 mg/kg, route intravenous; conditions: in vivo; outline: as §1
[46] = Clearance in Sprague-Dawley rat at 5 mg/kg, iv; type: ADME, organism-based; parameters: dose 5 mg/kg, route intravenous; conditions: in vivo; outline: as §1
[47] = Antiproliferative activity against Met-driven human U87 cells after 72 hrs by MTS assay; type: functional, cell-based, U-87MG ATCC; conditions: U-87 MG
[48] = Oral bioavailability in Beagle dog at 5 mg/kg; type: ADME, organism-based, Canis lupus familiaris; conditions: in vivo; outline: as §1
Canis familiaris = test: Cmax in Beagle dog at 5 mg/kg, po; type: ADME, organism-based, Canis lupus familiaris; parameters: dose 5 mg/kg, route oral; conditions: in vivo; outline: as §1
[49] = Aqueous solubility at pH 1.0; type: physicochemical
[50] = Half life in Beagle dog at 1 mg/kg, iv; type: ADME, organism-based, Canis lupus familiaris; parameters: dose 1 mg/kg, route intravenous; conditions: in vivo; outline: as §1

T1 sequence (P08581 whole entry): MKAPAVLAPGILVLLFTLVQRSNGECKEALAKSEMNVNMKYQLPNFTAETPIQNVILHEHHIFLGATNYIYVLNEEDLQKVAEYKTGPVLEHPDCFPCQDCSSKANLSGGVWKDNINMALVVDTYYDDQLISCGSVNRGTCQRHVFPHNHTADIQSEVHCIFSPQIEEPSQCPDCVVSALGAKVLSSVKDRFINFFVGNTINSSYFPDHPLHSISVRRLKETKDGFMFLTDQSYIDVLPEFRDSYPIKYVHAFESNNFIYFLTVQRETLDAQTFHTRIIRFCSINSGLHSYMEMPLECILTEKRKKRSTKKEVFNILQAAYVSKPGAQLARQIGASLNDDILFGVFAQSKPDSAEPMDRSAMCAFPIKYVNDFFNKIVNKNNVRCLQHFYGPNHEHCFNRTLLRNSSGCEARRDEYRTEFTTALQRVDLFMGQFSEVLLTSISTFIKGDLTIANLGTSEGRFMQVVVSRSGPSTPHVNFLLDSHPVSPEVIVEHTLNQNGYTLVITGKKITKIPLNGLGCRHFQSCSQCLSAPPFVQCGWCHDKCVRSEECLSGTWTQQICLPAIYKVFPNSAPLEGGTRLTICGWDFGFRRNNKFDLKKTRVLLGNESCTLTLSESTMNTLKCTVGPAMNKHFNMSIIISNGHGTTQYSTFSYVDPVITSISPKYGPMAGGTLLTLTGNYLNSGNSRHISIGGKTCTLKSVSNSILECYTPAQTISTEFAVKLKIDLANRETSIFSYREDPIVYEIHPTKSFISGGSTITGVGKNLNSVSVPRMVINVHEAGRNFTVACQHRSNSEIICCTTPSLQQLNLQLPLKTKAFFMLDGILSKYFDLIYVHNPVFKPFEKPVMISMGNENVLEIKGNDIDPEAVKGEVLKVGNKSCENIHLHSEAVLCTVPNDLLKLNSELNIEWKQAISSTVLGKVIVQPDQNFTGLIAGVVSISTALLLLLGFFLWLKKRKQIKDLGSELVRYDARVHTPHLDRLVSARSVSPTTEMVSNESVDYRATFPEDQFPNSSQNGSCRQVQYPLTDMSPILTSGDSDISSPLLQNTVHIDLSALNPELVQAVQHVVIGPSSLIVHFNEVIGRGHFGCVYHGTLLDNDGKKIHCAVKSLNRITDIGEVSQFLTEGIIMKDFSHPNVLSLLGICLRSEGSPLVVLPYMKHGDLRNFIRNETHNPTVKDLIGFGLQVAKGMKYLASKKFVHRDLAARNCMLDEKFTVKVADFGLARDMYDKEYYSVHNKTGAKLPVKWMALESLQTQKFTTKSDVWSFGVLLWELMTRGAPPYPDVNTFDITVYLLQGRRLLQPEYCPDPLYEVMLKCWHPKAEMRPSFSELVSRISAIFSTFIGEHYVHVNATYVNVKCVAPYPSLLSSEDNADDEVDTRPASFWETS

Compound: O=C(Nc1ccc(Oc2ccnc3[nH]ccc23)c(F)c1)c1cccn(-c2ccc(F)cc2)c1=O
IC50 [1]: 60 nM

Compound: Nc1cc(Oc2ccc(NC(=O)c3cccn(-c4ccc(F)cc4)c3=O)cc2F)ccn1
IC50 [1]: 170 nM | IC50 [2]: 4.5 nM

Compound: CCOc1ccn(-c2ccc(F)cc2)c(=O)c1C(=O)Nc1ccc(Oc2ccnc(N)c2Cl)c(F)c1 [BMS-777607]
IC50 [3]: > 2000 nM | Tmax [4]: 0.5 h | IC50 [5]: > 2000 nM | IC50 [6]: 180 nM | IC50 [7]: 550 nM | bioavailability [8]: 100% | AUC(0-t) at 24 h [9]: 567 µM·h | fraction unbound [10]: < 0.01 | inhibition in vivo at 50 mg/kg [11]: 102% | inhibition in vivo at 6.25 mg/kg [12]: 66% | Vd [13]: 0.2 L/kg | IC50 (NCI-N87): > 10000 nM | IC50 [14]: 4.3 nM | IC50 [15]: 190 nM | IC50 (Ephrin type-A receptor 3): > 500 nM | half-life [16]: 4.8 h | Cmax (Mus musculus [17]): 17.6 µM | IC50 [18]: > 2000 nM | IC50 [19]: > 500 nM | IC50 [20]: > 2000 nM | Activity (Mus musculus [21]): Non-toxic | Tmax [22]: 1.7 h | IC50 [23]: 1000 nM | IC50 (Aurora kinase B): 78 nM | bioavailability [24]: 100% | Cmax (Rattus norvegicus): 8.7 µM | fraction unbound [25]: < 0.01 | Vd [26]: 1.2 L/kg | AUC(0-t) at 24 h [27]: 37 µM·h | IC50 [28]: 20 nM | inhibition in vivo at 25 mg/kg [29]: 95% | IC50 [30]: 14 nM | IC50 [31]: > 2000 nM | Activity (Mus musculus [32]): Non-toxic | clearance [33]: 0.82 mL/min/kg | half-life [34]: 4.5 h | IC50 [35]: > 2000 nM | Activity (Mus musculus [36]): Non-toxic | IC50 [37]: > 500 nM | Cmax [38]: 4.5 µM | IC50 (NCI-H1993): 150 nM | IC50 [39]: 290 nM | Cmax [40]: 43.7 µM | fraction unbound [41]: < 0.01 | Vd [42]: 1 L/kg | IC50 [1]: 100 nM | IC50 [43]: 1.8 nM | Tmax [44]: 2.3 h | clearance [45]: 4.4 mL/min/kg | clearance [46]: 12.1 mL/min/kg | IC50 [47]: 160 nM | bioavailability [48]: 100% | Cmax (Canis familiaris): 29 µM | solubility [49]: 400 µg/mL (≈ 780 µM) | half-life [50]: 4.9 h | IC50 [2]: 3.9 nM

The next lines start with results.

IC50 [2]: 5.9 nM
Compound: CN1CCN(Cc2c(Oc3ccc(NC(=O)c4cccn(-c5ccc(F)cc5)c4=O)cc3F)ccnc2N)CC1
IC50 [1]: 2800 nM

IC50 [2]: 3.4 nM
Compound: Nc1nccc(Oc2ccc(NC(=O)c3cccn(-c4ccc(F)cc4)c3=O)cc2F)c1CO
IC50 [1]: 280 nM

IC50 [2]: 2.7 nM
Compound: Nc1nccc(Oc2ccc(NC(=O)c3cccn(-c4ccc(F)cc4)c3=O)cc2F)c1C#CCO
IC50 [1]: 23 nM
